# Data as given in ChEMBL document CHEMBL1129271, “Synthesis and biological evaluation of certain alkenyldiarylmethanes as anti-HIV-1 agents which act as non-nucleoside reverse transcriptase inhibitors” (J Med Chem, 1996).
# Calls of active or inactive are those of the source. The calls are words filed in the database; no cut-off is given here.
# Experiments:
# CCRF-CEM [1] = assay: The compound was evaluated for prevention of the cytopathic effect of HIV-1 for cytopathicity of HIV-1RF in CEM-SS cells.; format: functional, cell-based; settings: Homo sapiens
# Procedure, shortened: (§1)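 XTT-based microtiter assay of protection from HIV-1 cytopathic effect in CEM-SS cells, read as percent of uninfected drug-free control. EC50 is the concentration giving 50% protection in infected cultures. IC50 is the concentration giving 50% death of mock-infected cells. Values are averages of at least two determinations. Results were confirmed by supernatant RT and p24 levels.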
# CCRF-CEM [2] = assay: 50% cytotoxic concentration for mock-infected CEM cells; format: functional, cell-based; settings: Homo sapiens; procedure, shortened: as §1
# [3] = (§2) The therapeutic index of the compound is evaluated.; format: functional
# CCRF-CEM [4] = assay: The compound was tested for cytotoxicity in CEM-SS cells for mock-infected CEM cells.; format: functional, cell-based; settings: Homo sapiens; procedure, shortened: as §1
# [5] = as §2; settings: read-out: IC50/EC50
# CCRF-CEM [6] = assay: (§3) The compound was evaluated for prevention of the cytopathic effect of HIV-1 for cytopathicity of HIV-1RF in CEM-SS cells; NA= not active; format: functional, cell-based, Homo sapiens; procedure, shortened: as §1
# CCRF-CEM [7] = assay: as §3; format: functional, cell-based; settings: Homo sapiens; procedure, shortened: as §1
SMILES,EC50 (CCRF-CEM [1]) [µM],EC50 (CCRF-CEM [6]),IC50 (CCRF-CEM [2]) [µM],IC50 (CCRF-CEM [4]) [µM],also measured
CCCCCC=C(c1cc(Cl)c(OC)c(C(=O)OC)c1)c1cc(Cl)c(OC)c(C(=O)OC)c1,16,,> 29.1,,IC50/EC50 [3]: > 1.8
COC(=O)c1cc(C(=CCCBr)c2cc(Cl)c(OC)c(C(=O)OC)c2)cc(Cl)c1OC,8,,,18,selectivity ratio [5]: 2.2
CCCCCC=C(c1cc(Br)cc(C(=O)OC)c1OC)c1cc(Br)cc(C(=O)OC)c1OC,,Not Active,,44,
CCCCCCCCCC=C(c1cc(Br)c(OC)c(C(=O)OC)c1)c1cc(Br)c(OC)c(C(=O)OC)c1,> 30,,,> 30,
CCCCCC=C(c1cc(Cl)c(OC)c(C(=O)N(C)C)c1)c1cc(Cl)c(OC)c(C(=O)N(C)C)c1,,Not Active,21,,
CCCCCCCCCCCCCCCC=C(c1cc(Br)c(OC)c(C(=O)OC)c1)c1cc(Br)c(OC)c(C(=O)OC)c1,> 28,,,> 28,
CCCCCC=C(c1cc(Cl)c(OC)c(C(=O)O)c1)c1cc(Cl)c(OC)c(C(=O)O)c1,,,84,,NA (CCRF-CEM [7]): inactive

# More lines, main results first:
EC50 (CCRF-CEM [1]) [µM],EC50 (CCRF-CEM [6]),SMILES,IC50 (CCRF-CEM [2]) [µM],IC50 (CCRF-CEM [4]) [µM],also measured
> 91.5,,CCCCCC=C(c1cc(Cl)c(O)c(C(=O)O)c1)c1cc(Cl)c(O)c(C(=O)O)c1,> 91.5,,
,Not Active,CCCCCC=C(c1cc(Cl)c(OC)c(C(=O)NC)c1)c1cc(Cl)c(OC)c(C(=O)NC)c1,21,,
,Not Active,CCCCCC=C(c1cc(Cl)c(OC)c(C(N)=O)c1)c1cc(Cl)c(OC)c(C(N)=O)c1,31,,
,Not Active,CCCCCC=C(c1cc(Cl)c(O)c(C(=O)NO)c1)c1cc(Cl)c(O)c(C(=O)NO)c1,,37,
,Not Active,CCCCCC=C(c1cc(Br)c(O)c(C(=O)O)c1)c1cc(Br)c(O)c(C(=O)O)c1.N.N,,150,
